L major viab = Leishmania major promastigote growth inhibition, primary screen; Leishmania major promastigotes, resazurin fluorescence viability; inhibition, % at 10 µM; 9% of 200,000 active; AID 1063, 2008; in the data active = inhibition above about 50%;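 note: promastigotes grown with compound for 44 hours at 28 °C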
WT yeast gro inh = growth inhibition of WT strain, primary screen, mitochondrial fusion inhibitor project, WT and mutant strains, chemical genetic. mitochondrial fusion phenotypic screen. inhibition, % at 10 µM. 2.1% of 190,000 active. AID 1362, 2008; in the data active = inhibition above about 58%; tested in S. cerevisiae
ROMK primary = ROMK potassium channel modulators, primary screen, cell-based, thallium flux, MLSMR library; ATP-sensitive inward rectifier potassium channel 1 (Homo sapiens), P48048; Tet-inducible ROMK, thallium flux fluorescence; actives lie on both sides; B-score at 10 µM; 2% of 130,000 active;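 active = signal ratio slope over the read window, or its plate-corrected B-score, at least 3 SD from the plate mean, either direction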;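 note: B-score of the F/F0 ratio slope over 7 to 12 s after thallium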
Target sequence (P48048 whole entry, looked up): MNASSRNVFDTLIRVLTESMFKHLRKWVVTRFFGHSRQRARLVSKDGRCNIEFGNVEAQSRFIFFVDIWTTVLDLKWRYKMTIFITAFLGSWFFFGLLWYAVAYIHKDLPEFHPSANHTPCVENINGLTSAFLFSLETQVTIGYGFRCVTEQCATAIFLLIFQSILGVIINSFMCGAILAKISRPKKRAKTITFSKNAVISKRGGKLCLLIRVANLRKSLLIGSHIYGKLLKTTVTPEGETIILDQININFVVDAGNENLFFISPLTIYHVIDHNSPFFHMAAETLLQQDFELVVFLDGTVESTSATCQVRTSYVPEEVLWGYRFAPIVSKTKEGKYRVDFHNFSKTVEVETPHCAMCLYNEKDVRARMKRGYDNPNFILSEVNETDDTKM
Diaphorase act = compounds boosting diaphorase resazurin reduction – biochemical, uHTS, resorufin fluorescence, counter-screen for diaphorase-coupled primary assays, primary screen. Diaphorase/resazurin coupled assay, 16 min; stronger effect = higher value; 1 = vehicle wells, 0 = NADH-free wells. activation factor at 20 µM. 0.005% of 190,000 active;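 active = diaphorase activity raised at least twofold by the compound at 20 µM; inactive = activation factor below 2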
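System – purified diaphorase enzyme from Clostridium kluyveri · Input – enzyme 0.07 U/mL final · Also added – final NADH 0.114 mM, resazurin 0.1 mM · Measured by – fluorescence of resorufin, 544 nm excitation, 590 nm emission · Timing – 16 min enzyme reaction, ambient temperature · Measure – resorufin increase flagging diaphorase activators or reducers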
KCC2 mod = KCC2 cotransporter modulators, thallium flux, primary screen, cell-based, HEK293 KCC2, FluoZin-2 fluorescence, MLSMR; 2.2% of 190,000 active; KCC2 cells, thallium flux FluoZin-2 fluorescence; B-score of Tl+ flux slope (higher = more flux/activation; lower = inhibition) at 10 µM; AID 1456, 2008;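 active = thallium flux slope and its plate-corrected score both differing from the plate sample mean at a set confidence after two filtering rounds, in either direction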;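 note: slope of fluorescence scaled to starting intensity during 10 to 20 s after thallium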
Diaph inh CS = diaphorase inhibitors and chemical oxidizers, primary screen, counter-screen for diaphorase-coupled primary assays, biochemical, uHTS, resorufin fluorescence. inhibition, % at 20 µM. diaphorase resazurin-to-resorufin fluorescence, NADH, 16 min; bacterial (C. kluyveri) enzyme, not human. 0.69% of 190,000 active. AID 1217, 2008;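 active = primary screen inhibition at 20 µM above a set limit, cut at about 50% in these data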;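 note: plate controls were DMSO with full reaction for no effect and wells lacking NADH for full effect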
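Assay system: diaphorase enzyme from Clostridium kluyveri. Quantity: enzyme working solution with 0.14 U/mL diaphorase. Schedule: reaction incubation of 16 min at room temperature. Technique: resorufin fluorescence, excitation 544 nm, emission 590 nm. Controls: No-NADH positive control and DMSO neutral control.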
* = called active by the depositor; i = inactive; . = no result shown. Rows were chosen to be rich in hits. Some 12% of all compounds tested hit in one or more screens of this group.

SMILES	L major viab	WT yeast gro inh	ROMK primary	Diaphorase act	KCC2 mod	Diaph inh CS
CC(C)n1cc(C(=O)c2ccccc2O)cc(C#N)c1=O	2	-14	1	1	0.025	5
CCCCN(CCCC)C1=Nc2ccccc2N/C1=C(/C#N)C(=O)OCC	23	68*	.	0.8	0.28	15
COc1ccc(C2Nc3ccc4ccccc4c3-c3c2c(=O)oc2ccccc32)cc1 (stereo not drawn)	100*	31	-0.43	0.9	0.56	10
COc1cc(NC(=O)COC(=O)CSc2cc(C)ccc2C)c(C)cc1[N+](=O)[O-]	-3	4	.	0.9	0.38	7
Cc1ccc(S(=O)(=O)Nc2ccc3c(c2)n(C)c(=O)n3C)c(C)c1	1	5	0.064	0.8	.	19
CCn1c(CSCc2ccc(F)cc2)nnc1SCC(=O)N1CCN(c2ccccc2)CC1	63*	17	-2.4	1	-2.5	-2
O=C1CN(C(=O)Cn2ncc(Cl)c(Cl)c2=O)c2ccccc2N1	74*	-9	0.45	0.8	0.22	19
Cc1ccccc1N1C(=O)C2C3C=CC(C2C1=O)N(C)C3=O (stereo not drawn)	-6	-4	0.78	0.9	-0.99	5
CCCCNC(=S)NC(=O)c1ccccc1Br	-8	4	-0.42	0.8	35*	15
Cc1cc(/C=C2\C(=O)NN(c3ccccc3)C2=O)c(C)n1-c1ccccc1O	.	.	.	.	-0.25	.
COc1ccc(-c2csc(N3CCC(c4ccccc4)CC3)n2)cc1	-4	-3	-0.53	1	-0.69	1
Cc1ccc2sc(NNC(=O)c3cc(=O)c4ccccc4o3)nc2c1C	1	-2	.	0.4	-3.3*	58*
NS(=O)(=O)c1ccc(CNC(=O)/C=C/c2c(F)cccc2Cl)cc1	-7	-11	0.014	1	-0.6	4
Nc1cc(-c2ccc(Br)cc2)nn1Cc1ccccc1	78*	-7	-1.6	0.7	-0.56	28
CCOC(=O)c1c(NC(=O)CSc2ncnc3ccccc23)sc(C(C)=O)c1C	80*	0	-2	1	-1.1	0
Cc1ccccc1NC(=S)N(CCN1CCOCC1)Cc1ccccc1F	17	6	1.4	1	0.11	-1
O=[N+]([O-])c1ccc(/C=N/Nc2ccc3ccccc3c2)o1	-5	18	0.012	0.7	.	32
Cc1cc(O)ccc1NC(=O)CCN1C(=O)c2ccc([N+](=O)[O-])cc2C1=O	70*	-7	.	0.7	-1	31
COCCOC(=O)C1=C(C)NC(=O)N(C(C)=O)C1c1ccc(Cl)cc1 (stereo not drawn)	88*	-11	1.3	0.8	1	18
c1ccc(-c2cn(-c3ccccc3)c3[n+]2CCCS3)cc1	.	.	.	.	0.12	.
CC(=O)Nc1ccc(NC(=O)C(C)N2CCN(S(=O)(=O)c3ccc(C)cc3)CC2)cc1 (stereo not drawn)	-4	-20	0.95	0.9	0.03	11
O=C(NCc1ccco1)c1ccc([N+](=O)[O-])o1	63*	-17	0.15	1	-0.83	-3
Cc1csc(N(C(=O)c2cccc(S(=O)(=O)N3CCCC3)c2)c2ccccc2)n1	-3	14	0.19	1.1	-0.36	-7
COc1cc2c(-c3ccc(O)cc3)nc3c(c(C)nn3-c3ccccc3)c2cc1OC	63*	10	-0.7	0.8	0.016	23
O=C(Nc1ccc(N2CCCCC2)cc1)c1cc([N+](=O)[O-])cc([N+](=O)[O-])c1	66*	10	0.2	1	.	-4
SMILES	L major viab	WT yeast gro inh	ROMK primary	Diaphorase act	KCC2 mod	Diaph inh CS
CC(=O)Nc1ccc2nc(C)n(Cc3ccc(Cl)cc3)c(=O)c2c1	78*	16	.	1	-0.68	0
CCOC(=O)/C(=C\C=C1/Sc2cc(OCC)c(OCC)cc2N1CC)C(C)=O	34	5	.	0.9	i	10
CC(C)(C)NC(=O)c1cccc(NC(=O)CSc2ccccc2)c1	77*	-5	.	0.9	-0.12	13
O=C(Cc1ccccc1)c1ccc2c(c1)OCCO2	-7	-3	-0.92	0.9	-0.79	10
CC(C)N(c1ccccc1)c1ccc(NC(=O)CCl)cc1	55*	-44	0.6	1	-0.73	-4
CC(C)(C)C(=O)/C(=C/c1ccncc1)n1cncn1	100*	3	-1.8	1	0.59	-4
Cc1cc(NC(=O)C2CCCCC2)nc2c1c(=O)oc1ccccc12	13	81*	0.18	1	.	3
O=C(NC(=S)Nc1cccc(CO)c1)c1ccc(-c2ccccc2)cc1	57*	10	0.53	0.8	-0.51	19
O=C(CN1C(=O)CSc2ccccc21)N/N=C/c1ccco1	.	.	0.17	.	-0.0016	.
Fc1ccc(Nc2ccnc(Nc3ccc(F)cc3)n2)cc1	95*	75	.	0.8	-0.12	20
CCCN1CCN(CCCNC(=S)Nc2ccc3nc(N4CCN(CC)CC4)cc(C)c3c2)CC1	26	15	0.45	1.2	-0.097	-18
COc1ccc(/C=N/NC(=O)c2ccoc2C)cc1COc1c(C)cccc1C	100*	88*	.	0.7	-1	27
O=C(O)CCCCCCCCCCP(=O)(c1ccccc1)c1ccccc1	.	.	0.018	.	0.23	.
Oc1ccc(CNc2ccc(F)cc2)c2cccnc12	-3	11	0.55	0.2	-0.65	77*
CC(=O)NN1C(=O)c2ccccc2NC1c1ccc([N+](=O)[O-])o1 (stereo not drawn)	66*	6	0.26	0.9	-0.37	10
COc1ccc(OC2C(=O)N(Cc3ccc(F)cc3)C2c2ccc(OC)c(OC)c2)cc1 (stereo not drawn)	6	0	.	0.8	-0.4	16
CC(=O)Nc1cccc(Oc2ncnc3scc(-c4ccc(C(C)C)cc4)c23)c1	14	72*	-1.8	0.8	-2.6	24
COc1ccc(N2C(=O)CC(NNC(=O)c3ccc(Br)s3)C2=O)cc1 (stereo not drawn)	-6	0	-0.43	1	.	4
COc1ccccc1-n1nnnc1SCc1cc2c(cc1Br)OCO2	27	14	.	0.9	.	12
